How the values were obtained:
[1] = molecular target: T1, Amine oxidase [flavin-containing] B (Homo sapiens, UniProt P27338); test: Reversible inhibition of human MAOB at 2 fold enzymatic IC50 level pre-incubated for 30 mins using p-tyramine substrate and measured after 15 mins by Amplex red reagent based fluorescence assay; settings: 0.25 h
T1 sequence (P27338 whole entry): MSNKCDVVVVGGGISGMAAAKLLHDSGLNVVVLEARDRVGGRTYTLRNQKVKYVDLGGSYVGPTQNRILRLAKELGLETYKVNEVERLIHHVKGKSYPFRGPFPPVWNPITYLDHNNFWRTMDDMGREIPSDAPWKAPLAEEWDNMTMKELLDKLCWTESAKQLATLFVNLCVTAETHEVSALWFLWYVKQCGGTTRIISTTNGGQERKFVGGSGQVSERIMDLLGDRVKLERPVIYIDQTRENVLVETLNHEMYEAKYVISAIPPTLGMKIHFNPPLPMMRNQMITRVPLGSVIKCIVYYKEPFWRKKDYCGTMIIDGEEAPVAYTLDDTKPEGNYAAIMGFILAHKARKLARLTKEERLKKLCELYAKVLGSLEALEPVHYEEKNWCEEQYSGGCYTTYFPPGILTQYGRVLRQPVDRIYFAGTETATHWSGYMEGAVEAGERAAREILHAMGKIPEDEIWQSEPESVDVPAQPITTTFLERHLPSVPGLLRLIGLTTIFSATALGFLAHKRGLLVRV

[2] = molecular target: T1, Amine oxidase [flavin-containing] B; test: Inhibition of human MAOB incubated for 15 mins using p-tyramine substrate by Amplex red reagent based fluorescence assay
[3] = molecular target: T2, Amine oxidase [flavin-containing] A (Homo sapiens, UniProt P21397); test: Inhibition of human MAOA incubated for 15 mins using p-tyramine substrate by Amplex red reagent based fluorescence assay
T2 sequence (P21397 whole entry): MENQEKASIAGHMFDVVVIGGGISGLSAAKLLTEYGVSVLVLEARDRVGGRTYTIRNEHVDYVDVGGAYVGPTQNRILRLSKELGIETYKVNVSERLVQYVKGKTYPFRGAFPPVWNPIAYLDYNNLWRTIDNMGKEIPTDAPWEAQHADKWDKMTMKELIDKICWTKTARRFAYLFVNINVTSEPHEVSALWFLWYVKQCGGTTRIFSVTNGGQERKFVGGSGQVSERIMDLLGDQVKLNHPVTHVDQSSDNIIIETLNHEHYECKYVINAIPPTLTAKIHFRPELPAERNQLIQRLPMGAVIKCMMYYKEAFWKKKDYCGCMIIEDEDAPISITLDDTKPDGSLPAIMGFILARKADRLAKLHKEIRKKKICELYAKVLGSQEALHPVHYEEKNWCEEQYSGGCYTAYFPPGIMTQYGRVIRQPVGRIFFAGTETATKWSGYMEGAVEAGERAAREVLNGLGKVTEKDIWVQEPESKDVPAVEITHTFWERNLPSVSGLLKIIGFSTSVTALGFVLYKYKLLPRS
Method in brief: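 IC50 against hMAO-A is reported as mean ± SEM of three experiments, with iproniazid as reference.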

[4] = molecular target: T1, Amine oxidase [flavin-containing] B; test: Reversible inhibition of human MAOB at 2 fold enzymatic IC50 level pre-incubated for 0 mins using p-tyramine substrate and measured after 15 mins by Amplex red reagent based fluorescence assay; settings: 0.25 h
[5] = molecular target: T1, Amine oxidase [flavin-containing] B; test: Reversible inhibition of human MAOB at 2 fold enzymatic IC50 level pre-incubated for 15 mins using p-tyramine substrate and measured after 15 mins by Amplex red reagent based fluorescence assay; settings: 0.25 h
SH-SY5Y = test: Cytotoxicity in human SH-SY5Y cells assessed as reduction in cell viability at 3 to 50 uM incubated for 48 hrs by MTT assay; assay type: cell-based
Method in brief: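 SH-SY5Y cells were exposed to various concentrations of test compound for 48 h, then viability was read by MTT assay. Results are expressed as percentage of control cells, mean ± SD of three independent experiments.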

[6] = molecular target: T1, Amine oxidase [flavin-containing] B; test: Reversible inhibition of human MAOB at 2 fold enzymatic IC50 level pre-incubated for 0 to 60 mins using p-tyramine substrate and measured after 15 mins by Amplex red reagent based fluorescence assay; settings: 0.25 h
[7] = molecular target: T1, Amine oxidase [flavin-containing] B; test: Reversible inhibition of human MAOB at 2 fold enzymatic IC50 level pre-incubated for 60 mins using p-tyramine substrate and measured after 15 mins by Amplex red reagent based fluorescence assay; settings: 0.25 h
Homo sapiens = species: Homo sapiens; test: Selectivity index, ratio of IC50 for human MAOA to IC50 for human MAOB
Method in brief: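 Selectivity index was computed as IC50 (MAO-A)/IC50 (MAO-B), each IC50 being the mean of three experiments.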

[8] = molecular target: T3, MAO-A (amine oxidase [flavin-containing] A) (Homo sapiens, UniProt P21397); test: Inhibition of human MAOA at 100 uM incubated for 15 mins using p-tyramine substrate by Amplex red reagent based fluorescence assay; settings: human MAOA enzyme, probe p-tyramine
T3 sequence (P21397 whole entry): T2 sequence (P21397 whole entry)
Method in brief: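 hMAO-A was tested at a single concentration of 100 μM, with iproniazid as reference inhibitor.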

[9] = molecular target: T1, Amine oxidase [flavin-containing] B; test: Competitive inhibition of human MAOB at 0.095 to 0.38 uM using 50 to 500 uM p-tyramine substrate by Amplex red reagent dependent fluorescence assay based Lineweaver-Burk plot analysis
Method in brief: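 Kinetics were run as Michaelis-Menten experiments. Rates were measured at five p-tyramine concentrations (50-500 μM), with four inhibitor concentrations (0, 0.095, 0.19 and 0.38 μM). Inhibition type was assigned from overlaid double-reciprocal Lineweaver-Burk plots.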

Row | SMILES | IC50 [2] [µM] | IC50 [3] [µM] | Ratio IC50 (Homo sapiens) | inhibition at 0.25 h, 100 µM [8] [%] | also measured
1 | Brc1cccc(OCc2ccccc2)c1 | 2.73 | – | > 36.6 | 23 | –
2 | COc1cccc(OCc2ccc(Br)cc2)c1 | 8.63 | – | > 11.6 | 25 | –
3 | COc1cccc(OCc2ccccc2)c1 | 15.8 | – | > 6.3 | 25 | –
4 | COc1cccc(OCc2cccc(F)c2)c1 | 12.3 | – | > 8.1 | 19 | –
5 | Fc1cccc(COc2cccc(Br)c2)c1 | 1.06 | – | > 94.3 | 37 | –
6 | Brc1cccc(COc2cccc(Br)c2)c1 | 0.76 | – | > 132 | 27 | –
7 | COc1cccc(OCc2cccc(Br)c2)c1 | 19.3 | – | > 5.2 | 22 | –
8 | COc1cccc(OCc2cccc(C)c2)c1 | 10.9 | – | > 9.2 | 23 | –
9 | Cc1cccc(COc2cccc(Br)c2)c1 | 1.98 | – | > 50.5 | 43 | –

More lines, main results first:

Row | IC50 [2] [µM] | IC50 [3] [µM] | Ratio IC50 (Homo sapiens) | inhibition at 0.25 h, 100 µM [8] [%] | SMILES | also measured
10 | 0.19 | 27.9 | – | – | O=Cc1cccc(OCc2ccc(Br)cc2)c1 | inhibition (INH) [1]: 49.9%; inhibition (INH) [4]: 46.4%; inhibition (INH) [5]: 45.8%; Activity (SH-SY5Y): Non-Toxic; inhibition (INH) [6]: Active; inhibition (INH) [7]: 49.5%
11 | 15.6 | – | > 6.4 | 22 | COc1cccc(OCc2ccc(F)cc2)c1 | –
12 | 1.96 | 45.6 | 23.3 | – | O=Cc1cccc(OCc2ccccc2)c1 | –
13 | 1.21 | 64.2 | 53.1 | – | O=Cc1cccc(OCc2cccc(F)c2)c1 | –
14 | 0.93 | 42.5 | 45.7 | – | O=Cc1cccc(OCc2ccc(F)cc2)c1 | –
15 | 1.53 | – | > 65.4 | 24 | Cc1ccc(COc2cccc(Br)c2)cc1 | –
16 | 0.58 | – | > 172 | 31 | Fc1ccc(COc2cccc(Br)c2)cc1 | –
17 | 14.6 | – | > 6.8 | 26 | COc1cccc(OCc2ccc(C)cc2)c1 | –
18 | 2.91 | 51.6 | 17.7 | – | Cc1cccc(COc2cccc(C=O)c2)c1 | –
19 | 2.53 | 64.8 | 25.6 | – | Cc1ccc(COc2cccc(C=O)c2)cc1 | –
20 | 0.35 | – | – | 30 | Brc1ccc(COc2cccc(Br)c2)cc1 | inhibition (INH) [1]: 48.6%; inhibition (INH) [4]: 44.8%; inhibition (INH) [5]: 44.9%; Activity (SH-SY5Y): Non-Toxic; inhibition (INH) [6]: Active; inhibition (INH) [7]: 49.2%; inhibition (INH) [9]: Active
21 | 0.53 | 28.2 | 53.2 | – | O=Cc1cccc(OCc2cccc(Br)c2)c1 | –

Reference: ChEMBL document CHEMBL4138066, “Synthesis and evaluation of small molecules bearing a benzyloxy substituent as novel and potent monoamine oxidase inhibitors” (Medchemcomm, 2017)
